# Reference: ChEMBL document CHEMBL3120102, “Structure-based design, synthesis and biological evaluation of novel anthra[1,2-d]imidazole-6,11-dione homologues as potential antitumor agents” (2013)
# Key:
# Type in all cases: functional
# MDA-MB-468 = experiment: Cytotoxicity against human MDA-MB-468 cells assessed as growth inhibition after 48 hrs by SRB assay; conditions: for GI50 / LC50 / TGI: MDA-MB-468, 48 h
# Outline: (§1)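 NCI 60-cell-line screen, five-dose stage: each cell line exposed for 48 h to five concentrations spanning five log steps; cellular protein measured by sulforhodamine B colorimetry. A time-zero cell control and plates without drug are used to derive GI50, TGI and LC50 from log-concentration dose-response curves.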
# T47D = experiment: Cytotoxicity against human T47D cells assessed as growth inhibition after 48 hrs by SRB assay
# Outline: (§2)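 NCI 60-cell-line screen, two stages. Five-dose testing at […]. Cellular protein measured by sulforhodamine B colorimetry after 48 h drug exposure. A time-zero control and drug-free plates are used to derive GI50, TGI and LC50 from dose-response curves plotted as log10 concentration per cell line.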
# [1] = (§3) Cytotoxicity against human Hs578T cells assessed as growth inhibition after 48 hrs by SRB assay; conditions: Hs-578T; for CC50: read-out: LC50 (the source's name)
# Outline: (§4)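 NCI 60-cell-line five-dose screen at […]. Drug exposure was 48 h, followed by sulforhodamine B protein staining. GI50, TGI and LC50 were calculated against a time-zero control and untreated plates, with dose–response curves plotted from log10 concentration.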
# Hs-578T = experiment: as §3; outline: as §4
# PC-3 = experiment: Cytotoxicity against human PC3 cells assessed as growth inhibition after 48 hrs by SRB assay; conditions: for GI50 / LC50 / TGI: PC-3, 48 h; outline: as §1
# TK-10 = experiment: Cytotoxicity against human TK10 cells assessed as growth inhibition after 48 hrs by SRB assay; conditions: for GI50 / LC50 / TGI: TK-10, 48 h; outline: as §2
# CAKI-1 = experiment: Cytotoxicity against human CAKI-1 cells assessed as growth inhibition after 48 hrs by SRB assay; outline: as §4
# LOX IMVI = experiment: Cytotoxicity against human LOXIMVI cells assessed as growth inhibition after 48 hrs by SRB assay; outline: as §4
# HCT-116 = experiment: Cytotoxicity against human HCT116 cells assessed as growth inhibition after 48 hrs by SRB assay; conditions: for GI50 / LC50 / TGI: HCT-116, 48 h; outline: as §4
# NCI-H522 = experiment: Cytotoxicity against human NCI-H522 cells assessed as growth inhibition after 48 hrs by SRB assay; conditions: for GI50 / TGI / CC50: NCI-H522, 48 h; for CC50: read-out: LC50 (the source's name); outline: as §1
# HOP-92 = experiment: Cytotoxicity against human HOP92 cells assessed as growth inhibition after 48 hrs by SRB assay; conditions: for GI50 / TGI / CC50: HOP-92, 48 h; for CC50: read-out: LC50 (the source's name); outline: as §4
# [2] = (§5) Cytotoxicity against human EKVX cells assessed as growth inhibition after 48 hrs by SRB assay; outline: as §4
# EKVX = experiment: as §5; outline: as §4
structure (smiles),measurement,setting,value
CCCSc1nc2ccc3c(c2[nH]1)C(=O)c1ccccc1C3=O,growth inhibition (GI),MDA-MB-468,Dose-dependent effect
same,GI50,MDA-MB-468,6.38 µM
same,LC50,MDA-MB-468,> 100 µM
same,TGI,MDA-MB-468,> 100 µM
same,GI50,T47D,2.66 µM
same,LC50,T47D,> 100 µM
same,TGI,T47D,> 100 µM
same,growth inhibition (GI),T47D,Dose-dependent effect
same,GI50,[1],3.45 µM
same,TGI,[1],83 µM
same,CC50,[1],> 100 µM
same,growth inhibition (GI),Hs-578T,Dose-dependent effect
same,growth inhibition (GI),PC-3,Dose-dependent effect
same,GI50,PC-3,11.3 µM
same,LC50,PC-3,> 100 µM
same,TGI,PC-3,> 100 µM
same,growth inhibition (GI),TK-10,Dose-dependent effect
same,GI50,TK-10,3.25 µM
same,LC50,TK-10,> 100 µM
same,TGI,TK-10,21.6 µM
same,growth inhibition (GI),CAKI-1,Dose-dependent effect
same,GI50,"CAKI-1; CAKI-1, 48 h",3.07 µM
same,LC50,"CAKI-1; CAKI-1, 48 h",> 100 µM
same,TGI,"CAKI-1; CAKI-1, 48 h",> 100 µM
same,GI50,LOX IMVI,3.69 µM
same,LC50,LOX IMVI,> 100 µM
same,TGI,LOX IMVI,> 100 µM
same,growth inhibition (GI),LOX IMVI,Dose-dependent effect
same,growth inhibition (GI),HCT-116,Dose-dependent effect
same,GI50,HCT-116,3.06 µM
same,LC50,HCT-116,> 100 µM
same,TGI,HCT-116,> 100 µM
same,growth inhibition (GI),NCI-H522,Dose-dependent effect
same,GI50,NCI-H522,11.6 µM
same,TGI,NCI-H522,> 100 µM
same,CC50,NCI-H522,> 100 µM
same,growth inhibition (GI),HOP-92,Dose-dependent effect
same,GI50,HOP-92,15 µM
same,TGI,HOP-92,> 100 µM
same,CC50,HOP-92,> 100 µM
same,GI50,[2],64.9 µM
same,LC50,[2],> 100 µM
same,TGI,[2],> 100 µM
same,growth inhibition (GI),EKVX,Dose-dependent effect
O=C1c2ccccc2C(=O)c2c1ccc1nc(SCCN3CCCC3)[nH]c21,growth inhibition (GI),MDA-MB-468,Dose-dependent effect
same,GI50,MDA-MB-468,1.33 µM
same,LC50,MDA-MB-468,7.05 µM
same,TGI,MDA-MB-468,3.06 µM
same,GI50,T47D,17.5 µM
same,LC50,T47D,92.8 µM
same,TGI,T47D,40.3 µM
same,growth inhibition (GI),T47D,Dose-dependent effect
same,GI50,[1],6.24 µM
same,TGI,[1],25.8 µM
same,CC50,[1],79.9 µM
same,growth inhibition (GI),Hs-578T,Dose-dependent effect
same,growth inhibition (GI),PC-3,Dose-dependent effect
same,GI50,PC-3,2.57 µM
same,LC50,PC-3,43.4 µM
same,TGI,PC-3,11 µM
same,growth inhibition (GI),TK-10,Dose-dependent effect
same,GI50,TK-10,4.22 µM
same,LC50,TK-10,46.8 µM
same,TGI,TK-10,19.1 µM
same,GI50,LOX IMVI,1.43 µM
same,LC50,LOX IMVI,6.25 µM
same,TGI,LOX IMVI,2.99 µM
same,growth inhibition (GI),LOX IMVI,Dose-dependent effect
same,growth inhibition (GI),HCT-116,Dose-dependent effect
same,GI50,HCT-116,1.64 µM
same,LC50,HCT-116,8.15 µM
same,TGI,HCT-116,3.66 µM
same,growth inhibition (GI),NCI-H522,Dose-dependent effect
same,TGI,NCI-H522,32.5 µM
same,TGI,[2],26.5 µM
same,growth inhibition (GI),EKVX,Dose-dependent effect
CCSc1nc2ccc3c(c2[nH]1)C(=O)c1ccccc1C3=O,growth inhibition (GI),MDA-MB-468,Dose-dependent effect
same,GI50,MDA-MB-468,2.01 µM
same,LC50,MDA-MB-468,> 100 µM
same,TGI,MDA-MB-468,59.6 µM
same,GI50,T47D,4.21 µM
same,LC50,T47D,> 100 µM
same,TGI,T47D,> 100 µM
same,growth inhibition (GI),T47D,Dose-dependent effect
same,GI50,[1],5.12 µM
same,TGI,[1],> 100 µM
same,CC50,[1],> 100 µM
same,growth inhibition (GI),Hs-578T,Dose-dependent effect
same,growth inhibition (GI),PC-3,Dose-dependent effect
same,GI50,PC-3,65 µM
same,LC50,PC-3,> 100 µM
same,TGI,PC-3,> 100 µM
same,growth inhibition (GI),TK-10,Dose-dependent effect
same,GI50,TK-10,7.4 µM
same,LC50,TK-10,> 100 µM
same,TGI,TK-10,> 100 µM
same,GI50,LOX IMVI,6 µM
same,LC50,LOX IMVI,> 100 µM
same,TGI,LOX IMVI,> 100 µM
same,growth inhibition (GI),LOX IMVI,Dose-dependent effect
same,growth inhibition (GI),HCT-116,Dose-dependent effect
same,GI50,HCT-116,5.59 µM
same,LC50,HCT-116,> 100 µM
same,TGI,HCT-116,> 100 µM
same,growth inhibition (GI),NCI-H522,Dose-dependent effect
same,GI50,NCI-H522,4.07 µM
same,TGI,NCI-H522,> 100 µM
same,CC50,NCI-H522,> 100 µM
same,growth inhibition (GI),HOP-92,Dose-dependent effect
same,GI50,HOP-92,90.6 µM
same,TGI,HOP-92,> 100 µM
same,CC50,HOP-92,> 100 µM
same,GI50,[2],2.13 µM
same,LC50,[2],> 100 µM
same,TGI,[2],29 µM
same,growth inhibition (GI),EKVX,Dose-dependent effect
CN(C)CCCSc1nc2ccc3c(c2[nH]1)C(=O)c1ccccc1C3=O,growth inhibition (GI),MDA-MB-468,Dose-dependent effect
same,GI50,MDA-MB-468,< 0.01 µM
same,TGI,MDA-MB-468,0.439 µM
same,GI50,T47D,8.73 µM
same,TGI,T47D,24.8 µM
same,growth inhibition (GI),T47D,Dose-dependent effect
same,GI50,[1],4.84 µM
same,TGI,[1],22.9 µM
same,CC50,[1],65 µM
same,growth inhibition (GI),Hs-578T,Dose-dependent effect
same,growth inhibition (GI),TK-10,Dose-dependent effect
same,GI50,TK-10,1.37 µM
same,TGI,TK-10,13.5 µM
same,growth inhibition (GI),CAKI-1,Dose-dependent effect
same,GI50,"CAKI-1; CAKI-1, 48 h",0.822 µM
same,TGI,"CAKI-1; CAKI-1, 48 h",11 µM
same,GI50,LOX IMVI,1.36 µM
same,TGI,LOX IMVI,3 µM
same,growth inhibition (GI),LOX IMVI,Dose-dependent effect
same,growth inhibition (GI),HCT-116,Dose-dependent effect
same,GI50,HCT-116,1.85 µM
same,TGI,HCT-116,8.75 µM
same,growth inhibition (GI),NCI-H522,Dose-dependent effect
same,GI50,NCI-H522,12.2 µM
same,TGI,NCI-H522,24.9 µM
same,CC50,NCI-H522,50.5 µM
same,GI50,[2],4.2 µM
same,TGI,[2],20.1 µM
same,growth inhibition (GI),EKVX,Dose-dependent effect
